Data published in ChEMBL document CHEMBL4610022, “Imidazolidine-2,4,5- and pirimidine-2,4,6-triones - New primary pharmacophore for soluble epoxide hydrolase inhibitors with enhanced water solubility” (Bioorg Med Chem Lett, 2020).
pIC50: −log10 of the molar value. In brackets after ≈: the same amount, converted by molar mass.

How the values were obtained:
[1] = Solubility of compound in pH 7.4 sodium phosphate buffer; assay type: physicochemical
Procedure, shortened: (§1)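 Solubility measured in 0.1 M sodium phosphate buffer, pH 7.4, containing 1% DMSO.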

[2] = biological target: T1, Bifunctional epoxide hydrolase 2 (Homo sapiens, UniProt P34913); experiment: Inhibition of human soluble epoxide hydrolase using cyano(2methoxy naphthalen-6-yl)methyl trans-(3-phenyloxyran-2-yl)methylcarbonate as substrate preincubated for 5 mins followed by substrate addition and measured after 10 mins by fluorescence based assay
T1 sequence (P34913 whole entry): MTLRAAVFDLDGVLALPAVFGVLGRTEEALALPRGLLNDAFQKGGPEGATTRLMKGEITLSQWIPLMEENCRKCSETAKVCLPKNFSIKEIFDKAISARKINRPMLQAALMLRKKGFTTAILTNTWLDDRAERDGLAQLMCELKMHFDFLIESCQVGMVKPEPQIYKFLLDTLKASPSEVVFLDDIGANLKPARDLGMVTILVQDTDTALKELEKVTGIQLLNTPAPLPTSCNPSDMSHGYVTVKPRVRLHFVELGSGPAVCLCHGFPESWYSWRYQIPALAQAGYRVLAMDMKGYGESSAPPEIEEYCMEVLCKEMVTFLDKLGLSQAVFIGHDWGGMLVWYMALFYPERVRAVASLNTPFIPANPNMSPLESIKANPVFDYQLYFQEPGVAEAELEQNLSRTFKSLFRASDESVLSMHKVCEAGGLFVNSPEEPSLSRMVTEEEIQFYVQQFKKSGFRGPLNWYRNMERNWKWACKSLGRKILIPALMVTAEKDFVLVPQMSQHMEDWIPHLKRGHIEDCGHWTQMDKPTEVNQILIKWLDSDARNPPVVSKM
Procedure, shortened: (§2)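 Kinetic fluorescent read-out of sEH activity; each reported value is the mean of three separate experiments.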

[3] = biological target: T1, Bifunctional epoxide hydrolase 2; experiment: Inhibition of human soluble epoxide hydrolase by kinetic fluorescent assay; procedure, shortened: as §2
[4] = Aqueous solubility of compound; assay type: physicochemical; procedure, shortened: as §1

Compound: CC12CC3CC(C)(C1)CC(NC(=O)NC1C4CC5CC(C4)CC1C5)(C3)C2 (stereo not given)
- solubility [1]: 20 µM (≈ 7.13 µg/mL)
- pIC50 [2]: 8.02

Compound: O=C1C2CC3CC1CC(N1C(=O)C(=O)N(C45CC6CC(C4)C(=O)C(C6)C5)C1=O)(C3)C2
- pIC50 [3]: 5.07
- solubility [1]: 150 µM (≈ 61.6 µg/mL)

Compound: CCC(CC12CC3CC(CC(C3)C1)C2)N1C(=O)C(=O)N(CCCCN2C(=O)C(=O)N(C(CC)CC34CC5CC(CC(C5)C3)C4)C2=O)C1=O (stereo not given)
- pIC50 [3]: 8.08
- solubility [1]: 90 µM (≈ 59.7 µg/mL)

Compound: O=C1C(=O)N(CCC23CC4CC(CC(C4)C2)C3)C(=O)N1CCCCCCCCN1C(=O)C(=O)N(CCC23CC4CC(CC(C4)C2)C3)C1=O
- pIC50 [3]: 6.36
- solubility [1]: 600 µM (≈ 398 µg/mL)

Compound: O=C(Nc1ccccc1F)NC1C2CC3CC(C2)CC1C3 (stereo not given)
- pIC50 [3]: 9.00
- solubility [1]: 85 µM (≈ 24.5 µg/mL)

Compound: O=C(NC1CCCCCC1)N[C@H]1CC[C@H](Oc2ccc(C(=O)O)cc2)CC1
- pIC50 [3]: 8.35
- solubility [1]: 100 µM (≈ 37.4 µg/mL)

Compound: O=C1C(=O)N(c2ccccc2F)C(=O)N1CC12CC3CC(CC(C3)C1)C2
- pIC50 [3]: 6.51
- solubility [1]: 350 µM (≈ 125 µg/mL)

Compound: O=C1C(=O)N(CCC23CC4CC(CC(C4)C2)C3)C(=O)N1CCCCN1C(=O)C(=O)N(CCC23CC4CC(CC(C4)C2)C3)C1=O
- pIC50 [3]: 6.53
- solubility [1]: 900 µM (≈ 546 µg/mL)

Compound: CC(N1C(=O)C(=O)N(c2ccccc2F)C1=O)C12CC3CC(CC(C3)C1)C2 (stereo not given)
- pIC50 [3]: 6.33
- solubility [1]: 900 µM (≈ 333 µg/mL)

Compound: O=C(Nc1ccc(C23CC4CC(CC(C4)C2)C3)cc1)Nc1ccccc1F
- solubility [1]: 85 µM (≈ 31 µg/mL)

Compound: CCC(CC12CC3CC(CC(C3)C1)C2)N1C(=O)C(=O)N(C23CC4CC(C)(C2)C[C@@](C)(C4)C3)C1=O (stereo not given in full)
- pIC50 [3]: 6.67
- solubility [1]: 100 µM (≈ 46.7 µg/mL)

Compound: O=C(NCCN(CCNC(=O)NCC12CC3CC(CC(C3)C1)C2)CCNC(=O)NCC12CC3CC(CC(C3)C1)C2)NCC12CC3CC(CC(C3)C1)C2
- pIC50 [3]: 8.17
- solubility [1]: 70 µM (≈ 50.4 µg/mL)

Compound: O=C(NCC12CC3CC(CC(C3)C1)C2)Nc1ccccc1F
- pIC50 [3]: 9.15
- solubility [1]: 65 µM (≈ 19.7 µg/mL)

Compound: CC12CC3CC(C)(C1)CC(N1C(=O)C(=O)N(c4ccccc4F)C1=O)(C3)C2
- pIC50 [3]: 6.43
- solubility [1]: 200 µM (≈ 74.1 µg/mL)

Compound: O=C(O)c1ccc(O[C@H]2CC[C@H](N3C(=O)C(=O)N(C4CCCCCC4)C3=O)CC2)cc1
- pIC50 [3]: 7.06
- solubility [1]: 280 µM (≈ 120 µg/mL)

Compound: O=C1C(=O)N(CCC23CC4CC(CC(C4)C2)C3)C(=O)N1CCCCCCN1C(=O)C(=O)N(CCC23CC4CC(CC(C4)C2)C3)C1=O
- pIC50 [3]: 7.04
- solubility [1]: 1300 µM (≈ 825 µg/mL)

Compound: CC12CC3CC(C)(C1)CC(N1C(=O)C(=O)N(C4C5CC6CC(C5)CC4C6)C1=O)(C3)C2 (stereo not given)
- pIC50 [3]: 7.64
- solubility [1]: 100 µM (≈ 41.1 µg/mL)

Compound: CCC(CC12CC3CC(CC(C3)C1)C2)NC(=O)NC12CC3CC(C)(C1)C[C@@](C)(C3)C2 (stereo not given in full)
- solubility [1]: 40 µM (≈ 16.5 µg/mL)
- pIC50 [2]: 7.86

Compound: O=C(O)c1ccc(O[C@H]2CC[C@H](N3C(=O)C(=O)N(C45CC6CC(CC(Cl)(C6)C4)C5)C3=O)CC2)cc1
- pIC50 [3]: 9.40
- solubility [1]: 250 µM (≈ 125 µg/mL)

Compound: O=C(NC12CC3CC(CC(Cl)(C3)C1)C2)N[C@H]1CC[C@H](Oc2ccc(C(=O)O)cc2)CC1
- solubility [1]: 500 µM (≈ 223 µg/mL)
- pIC50 [2]: 9.40

Compound: O=C(NCCCCCCNC(=O)NCCC12CC3CC(CC(C3)C1)C2)NCCC12CC3CC(CC(C3)C1)C2
- solubility [1]: 80 µM (≈ 42.1 µg/mL)
- pIC50 [2]: 9.10

Compound: O=C(NC12CC3CC(C1)C(=O)C(C3)C2)NC12CC3CC(C1)C(=O)C(C3)C2
- pIC50 [3]: 7.92
- solubility [1]: 1750 µM (≈ 624 µg/mL)

Compound: O=C1C(=O)N(c2ccccc2F)C(=O)N1c1ccc(C23CC4CC(CC(C4)C2)C3)cc1
- pIC50 [3]: 6.79
- solubility [1]: 250 µM (≈ 105 µg/mL)

Compound: O=C(NCCCCCCCCNC(=O)NCCC12CC3CC(CC(C3)C1)C2)NCCC12CC3CC(CC(C3)C1)C2
- solubility [1]: 75 µM (≈ 41.6 µg/mL)
- pIC50 [2]: 8.82

Compound: O=C1C(=O)N(C23CC4CC(CC(C4)C2)C3)C(=O)N1CCCCCCN1C(=O)C(=O)N(C23CC4CC(CC(C4)C2)C3)C1=O
- pIC50 [3]: 8.80
- solubility [1]: 120 µM (≈ 69.4 µg/mL)

Compound: CCC(CC12CC3CC(CC(C3)C1)C2)N1C(=O)C(=O)N(CCCCCCCCN2C(=O)C(=O)N(C(CC)CC34CC5CC(CC(C5)C3)C4)C2=O)C1=O (stereo not given)
- pIC50 [3]: 6.19
- solubility [1]: 100 µM (≈ 71.9 µg/mL)

Compound: O=C(O)c1ccc(O[C@H]2CC[C@H](N3C(=O)C(=O)N(c4ccc(OC(F)(F)F)cc4)C3=O)CC2)cc1
- pIC50 [3]: 8.11
- solubility [1]: 210 µM (≈ 103 µg/mL)

Compound: O=C1C(=O)N(CC23CC4CC(CC(C4)C2)C3)C(=O)N1CCN(CCN1C(=O)C(=O)N(CC23CC4CC(CC(C4)C2)C3)C1=O)CCN1C(=O)C(=O)N(CC23CC4CC(CC(C4)C2)C3)C1=O
- pIC50 [3]: 7.10
- solubility [1]: 650 µM (≈ 573 µg/mL)

Compound: O=C(NCCCCNC(=O)NCCC12CC3CC(CC(C3)C1)C2)NCCC12CC3CC(CC(C3)C1)C2
- solubility [1]: 100 µM (≈ 49.9 µg/mL)
- pIC50 [2]: 8.47

Compound: O=C1C(=O)N(C23CC4CC(CC(C4)C2)C3)C(=O)N1CCCCCCCCN1C(=O)C(=O)N(C23CC4CC(CC(C4)C2)C3)C1=O
- pIC50 [3]: 8.42
- solubility [1]: 110 µM (≈ 66.7 µg/mL)

Compound: CC12CC3CC(C)(C1)CC(NC(=O)Nc1ccccc1F)(C3)C2
- pIC50 [3]: 8.44
- solubility [1]: 65 µM (≈ 20.6 µg/mL)

Compound: O=C(Nc1ccc(OC(F)(F)F)cc1)N[C@H]1CC[C@H](Oc2ccc(C(=O)O)cc2)CC1
- solubility [4]: 5 µM (≈ 2.19 µg/mL)

Compound: O=C1C(=O)N(C2C3CC4CC(C3)CC2C4)C(=O)N1c1ccccc1F (stereo not given)
- pIC50 [3]: 5.21
- solubility [1]: 250 µM (≈ 85.6 µg/mL)

Compound: CC(NC(=O)Nc1ccccc1F)C12CC3CC(CC(C3)C1)C2 (stereo not given)
- solubility [1]: 55 µM (≈ 17.4 µg/mL)
